From publication PMC7116037 (Structure (London, England : 1993), 2020)
Where a SMILES comes first, the peptide text is derived from it. [ ]: non-standard residue; d: D form. pT = C[C@@H](OP(=O)(O)O)[C@H](N)C(=O)O; pS = N[C@@H](COP(=O)(O)O)C(=O)O

Legend:
[1] = target: Rattus norvegicus wild-type β-arrestin 2 (βarr2 1-410) (Rattus norvegicus) (UniProt P29067); test: ITC
rat βarr2 = rat βarr2 (Rattus norvegicus, UniProt P29067); test: Isothermal titration calorimetry of C7pp binding to full-length βarr2; details: 298 K, 20 mM Tris-HCl pH 8.0, 200 mM NaCl
rat βarr2, sequence (P29067 whole entry): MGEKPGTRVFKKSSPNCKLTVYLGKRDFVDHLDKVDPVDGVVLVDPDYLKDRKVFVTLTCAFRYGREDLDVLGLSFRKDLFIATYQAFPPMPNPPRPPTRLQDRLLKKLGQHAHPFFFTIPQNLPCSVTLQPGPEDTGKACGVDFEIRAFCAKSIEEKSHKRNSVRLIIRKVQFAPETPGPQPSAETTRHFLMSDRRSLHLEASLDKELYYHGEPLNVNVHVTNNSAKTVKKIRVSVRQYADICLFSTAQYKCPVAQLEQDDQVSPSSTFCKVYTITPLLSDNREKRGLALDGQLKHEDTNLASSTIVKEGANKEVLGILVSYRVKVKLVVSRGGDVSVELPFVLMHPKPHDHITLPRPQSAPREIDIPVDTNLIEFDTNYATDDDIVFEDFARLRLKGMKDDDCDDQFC
Method in brief: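 Rat βarr2 (1–410 WT), expressed in E. coli BL21(DE3)pLysS, in 20 mM Tris-HCl pH 8.0, 200 mM NaCl at 100 μM or 30 μM in the cell, degassed at 295 K. Titration at 298 K: 2.5 μL of C7pp ([…] syringe solution) injected every 200 s with gentle stirring. Binding constant and stoichiometry fitted from the titration curve; n = 3 independent experiments.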

βarr2 = test: HDX-MS profile of βarr2 upon C7pp binding; design: species or system Rattus norvegicus; details: 100 μM βarr2, 500 μM peptide, 1 h at room temperature
[2] = system: truncated version of βarr2; test: HDX-MS profile of truncated βarr2 upon co-incubation with C7pp; design: species or system Rattus norvegicus; details: truncated βarr2 lacking residues 357–410; data not shown

Rattus norvegicus wild-type β-arrestin 2 (βarr2 1-410) (Rattus norvegicus), sequence (P29067 whole entry): as above

Kd [1] | binding behaviour (ITC) (rat βarr2) | Compound | HDX-MS: helix formation in the finger loop (βarr2) | HDX profile of truncated βarr2 upon co-incubation [2]
3.08 µM | – | CXCR7 phosphopeptide (C7pp) | – | –
– | monophasic binding with βarr2 | CC[C@H](C)[C@H](N)C(=O)N[C@@H](Cc1ccccc1)C(=O)N[C@@H](CCCCN)C(=O)N[C@@H](Cc1ccc(O)cc1)C(=O)N[C@@H](COP(=O)(O)O)C(=O)N[C@@H](C)C(=O)N[C@@H](CCCCN)C(=O)N[C@H](C(=O)NCC(=O)N[C@@H](CC(C)C)C(=O)N[C@H](C(=O)N[C@@H](CCCCN)C(=O)N[C@@H](CC(C)C)C(=O)N[C@H](C(=O)N[C@@H](CC(=O)O)C(=O)O)[C@@H](C)CC)[C@@H](C)OP(=O)(O)O)[C@@H](C)OP(=O)(O)O [C7pp] (H-IFKY[pS]AK[pT]GL[pT]KLID-OH; N-terminus and C-terminus assumed) | did not indicate a helix formation in the finger loop | did not change upon co-incubation with C7pp
